Source: ChEMBL document CHEMBL1156889, “Synthesis and biological evaluation of (phenylpiperazinyl-propyl)arylsulfonamides as selective 5-HT(2A) receptor antagonists” (Bioorg Med Chem, 2010)

What was measured:
[1] = molecular target: T1, 5-hydroxytryptamine receptor 2C (Homo sapiens, UniProt P28335); assay: Displacement of [3H]mesulergine from human recombinant 5HT2C receptor expressed in CHO-K1 cells; format: cell-based
T1 sequence (P28335 whole entry): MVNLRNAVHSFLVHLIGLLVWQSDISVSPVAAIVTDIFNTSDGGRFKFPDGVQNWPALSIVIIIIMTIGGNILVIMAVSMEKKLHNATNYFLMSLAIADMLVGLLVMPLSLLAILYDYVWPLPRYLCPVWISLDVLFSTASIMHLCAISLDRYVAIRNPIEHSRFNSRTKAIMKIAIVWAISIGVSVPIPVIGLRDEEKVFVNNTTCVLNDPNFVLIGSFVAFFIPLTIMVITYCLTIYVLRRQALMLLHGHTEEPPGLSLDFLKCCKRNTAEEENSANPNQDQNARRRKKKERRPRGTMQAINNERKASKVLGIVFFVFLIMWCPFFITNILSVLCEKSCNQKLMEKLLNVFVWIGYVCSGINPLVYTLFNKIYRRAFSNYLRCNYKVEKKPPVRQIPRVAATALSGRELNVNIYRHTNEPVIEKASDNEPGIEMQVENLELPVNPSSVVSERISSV
Method in brief: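 Frozen membranes from a stable cell line were incubated with 1 nM [3H]mesulergine and test compound in 50 mM Tris-HCl pH 7.7 containing 0.1% ascorbic acid and pargyline, 30 min at 37 °C. Mianserin defined nonspecific binding. Terminated by rapid filtration through GF/C filters presoaked in 1% BSA.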

[2] = molecular target: 5-hydroxytryptamine receptor 2A (Homo sapiens, UniProt P28223); assay: Displacement of [3H]ketanserin from human recombinant 5HT2A receptor expressed in avCHO-K1 cells; format: cell-based, CHO-K1
Sequence of 5-hydroxytryptamine receptor 2A (P28223 whole entry): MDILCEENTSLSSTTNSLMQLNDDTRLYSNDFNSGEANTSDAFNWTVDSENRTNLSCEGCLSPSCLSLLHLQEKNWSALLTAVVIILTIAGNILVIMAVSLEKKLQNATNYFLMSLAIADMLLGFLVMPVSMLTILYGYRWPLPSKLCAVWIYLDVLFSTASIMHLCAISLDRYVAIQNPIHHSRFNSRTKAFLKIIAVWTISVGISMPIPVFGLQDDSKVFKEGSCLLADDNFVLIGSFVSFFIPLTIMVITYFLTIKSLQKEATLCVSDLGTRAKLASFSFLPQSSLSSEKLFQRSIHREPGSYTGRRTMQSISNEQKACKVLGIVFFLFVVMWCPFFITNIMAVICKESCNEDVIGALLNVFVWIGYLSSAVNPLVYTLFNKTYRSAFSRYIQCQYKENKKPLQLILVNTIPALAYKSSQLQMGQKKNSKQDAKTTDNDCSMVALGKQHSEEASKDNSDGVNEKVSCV
Method in brief: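 Used frozen membranes. [3H]ketanserin was at 1 nM, with mianserin defining nonspecific binding. Incubated 15 min at 37 °C in 50 mM Tris-HCl pH 7.4, then harvested on GF/C glass fiber filters presoaked in 0.05% Brij.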

[3] = molecular target: 5-hydroxytryptamine receptor 7 (Homo sapiens, UniProt P34969); assay: Displacement of [3H]LSD from human recombinant 5HT7 receptor expressed in CHO cells; format: cell-based
Sequence of 5-hydroxytryptamine receptor 7 (P34969 whole entry): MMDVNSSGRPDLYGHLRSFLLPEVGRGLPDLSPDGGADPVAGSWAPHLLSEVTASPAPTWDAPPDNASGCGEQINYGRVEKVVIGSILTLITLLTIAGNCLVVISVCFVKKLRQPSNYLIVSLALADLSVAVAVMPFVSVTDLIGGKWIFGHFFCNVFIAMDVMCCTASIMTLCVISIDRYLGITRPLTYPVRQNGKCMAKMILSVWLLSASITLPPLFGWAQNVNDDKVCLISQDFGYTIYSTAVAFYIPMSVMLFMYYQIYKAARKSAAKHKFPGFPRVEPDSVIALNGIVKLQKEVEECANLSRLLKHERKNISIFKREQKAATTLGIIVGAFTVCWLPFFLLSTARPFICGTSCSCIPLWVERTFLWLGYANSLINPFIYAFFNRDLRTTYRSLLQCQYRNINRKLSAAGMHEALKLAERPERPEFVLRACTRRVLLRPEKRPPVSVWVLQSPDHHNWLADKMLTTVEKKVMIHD
Method in brief: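 Membranes from stably transfected CHO cells. Reaction mix held 3 nM [3H]LSD and test compound in 50 mM Tris-HCl pH 7.4 with 10 mM MgCl2 and 0.5 mM EDTA, incubated 90 min at 27 °C. Stopped by rapid filtration on GF/C filters presoaked in 0.3% polyethylenimine, then scintillation counted. Methiothepin defined nonspecific binding. 7-8 concentrations were run in duplicate, and IC50 came from nonlinear regression of isotherms from three assays.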

[4] = molecular target: Serotonin 2 receptors; 5-HT2a & 5-HT2c (Homo sapiens) (UniProt P28223+P28335); assay: Selectivity for human recombinant 5HT2A receptor over human recombinant 5HT2C receptor
Sequence of Serotonin 2 receptors; 5-HT2a & 5-HT2c (Homo sapiens) (P28223 whole entry, looked up, one chain of several): as the sequence (P28223 whole entry) above

Homo sapiens = species: Homo sapiens; assay: Selectivity for human recombinant 5HT2A receptor over human recombinant 5HT7 receptor

| Structure (SMILES) | IC50 [1] [nM] | IC50 [2] [nM] | IC50 [3] [nM] | Ratio IC50 [4] | Ratio IC50 (Homo sapiens) |
| --- | --- | --- | --- | --- | --- |
| O=S(=O)(c1cccc2cccnc12)N(CCCN1CCN(c2ccc(F)cc2)CC1)CC1CCCCC1 | 136 | 5.1 | 442 | – | – |
| O=S(=O)(c1ccc2ccccc2c1)N(CCCN1CCN(c2cccc(C(F)(F)F)c2)CC1)CC1CCCCC1 | 66 | 13.1 | 888 | – | – |
| O=S(=O)(c1cccc2cccnc12)N(CCCN1CCN(c2ccccc2)CC1)CC1CC1 | 2160 | 292 | 749 | – | – |
| O=S(=O)(c1cccc2cccnc12)N(CCCN1CCN(c2cccc(C(F)(F)F)c2)CC1)CC1CCCCC1 | 38.8 | 29.1 | 160 | – | – |
| O=S(=O)(c1ccc2ccccc2c1)N(CCCN1CCN(c2cccc(C(F)(F)F)c2)CC1)CC1CC1 | 304 | 221 | 342 | – | – |
| O=S(=O)(c1cccc2cccnc12)N(CCCN1CCN(c2cccc(C(F)(F)F)c2)CC1)CC1CC1 | 694 | 75 | 6.3 | – | – |
| O=S(=O)(c1ccc(C(F)(F)F)cc1)N(CCCN1CCN(c2ccccc2)CC1)CC1CCCCC1 | 156 | 7.1 | 456 | – | – |
| COc1ccc(S(=O)(=O)N(CCCN2CCN(c3cccc(C(F)(F)F)c3)CC2)CC2CCCCC2)cc1 | 33 | 19.5 | 678 | – | – |
| O=S(=O)(c1cccc2cccnc12)N(CCCN1CCN(c2ccc(F)cc2)CC1)CC1CC1 | 4750 | 8.3 | 35.3 | – | – |
| O=S(=O)(c1cccc2ccccc12)N(CCCN1CCN(c2ccccc2)CC1)CC1CCCCC1 | 50.7 | 2.6 | 195 | – | – |
| COc1ccccc1N1CCN(CCCN(CC2CC2)S(=O)(=O)c2cccc3cccnc23)CC1 | 8310 | 561 | 12.3 | – | – |
| CC(CCN1CCN(c2ccc(F)cc2)CC1)NS(=O)(=O)c1ccc2ccccc2c1 (centres undefined) | 90 | 6.2 | 526 | 15 | 85 |
| COc1ccc(S(=O)(=O)N(CCCN2CCN(c3ccc(F)cc3)CC2)CC2CCCCC2)cc1 | 40 | 3.4 | 980 | – | – |
| CC(CCN1CCN(c2cccc(C(F)(F)F)c2)CC1)NS(=O)(=O)c1ccc2ccccc2c1 (centres undefined) | 942 | 180 | 363 | – | – |
| O=S(=O)(c1ccc(F)cc1)N(CCCN1CCN(c2ccccc2)CC1)CC1CC1 | 1980 | 142 | 147 | – | – |
| COc1ccc(S(=O)(=O)N(CCCN2CCN(c3ccccc3OC)CC2)CC2CC2)cc1 | 1980 | 2210 | 316 | – | – |
| O=S(=O)(c1cccc2ccccc12)N(CCCN1CCN(c2ccccc2)CC1)CC1CC1 | 1460 | 171 | 152 | – | – |
| COc1ccc(S(=O)(=O)N(CCCN2CCN(c3ccccc3OC)CC2)CC2CCCCC2)cc1 | 200 | 16.3 | 172 | – | – |
| O=S(=O)(c1ccc(F)cc1)N(CCCN1CCN(c2ccccc2)CC1)CC1CCCCC1 | 294 | 13.2 | 110 | – | – |

| Structure (SMILES) | IC50 [1] [nM] | IC50 [2] [nM] | IC50 [3] [nM] | Ratio IC50 [4] | Ratio IC50 (Homo sapiens) |
| --- | --- | --- | --- | --- | --- |
| COc1ccccc1N1CCN(CCCN(CC2CCCCC2)S(=O)(=O)c2cccc3cccnc23)CC1 | 118 | 59.9 | 24 | – | – |
| O=S(=O)(c1ccc(C(F)(F)F)cc1)N(CCCN1CCN(c2ccccc2)CC1)CC1CC1 | 565 | 70.8 | 334 | – | – |
| O=[N+]([O-])c1ccc(S(=O)(=O)N(CCCN2CCN(c3ccccc3)CC2)CC2CC2)cc1 | 1940 | 180 | 500 | – | – |
| COc1ccc(S(=O)(=O)N(CCCN2CCN(c3cccc(C(F)(F)F)c3)CC2)CC2CC2)cc1 | 1030 | 726 | 124 | – | – |
| O=S(=O)(c1ccc2ccccc2c1)N(CCCN1CCN(c2ccccc2)CC1)CC1CC1 | 479 | 35.9 | 117 | – | – |
| COc1ccc(S(=O)(=O)N(CCCN2CCN(c3ccccc3)CC2)CC2CC2)cc1 | 691 | 136 | 121 | – | – |
| COc1ccccc1N1CCN(CCC(C)NS(=O)(=O)c2ccc3ccccc3c2)CC1 (centres undefined) | 539 | 664 | 316 | – | – |
| O=S(=O)(c1ccc2ccccc2c1)N(CCCN1CCN(c2ccc(F)cc2)CC1)CC1CCCCC1 | 24 | 0.5 | 1510 | 50 | 3000 |
| O=S(=O)(c1ccc2ccccc2c1)N(CCCN1CCN(c2ccccc2)CC1)CC1CCCCC1 | 65 | 0.7 | 1240 | 100 | 1500 |
| COc1ccccc1N1CCN(CCCN(CC2CCCCC2)S(=O)(=O)c2ccc3ccccc3c2)CC1 | 70 | 11.6 | 500 | – | – |
| O=[N+]([O-])c1ccc(S(=O)(=O)N(CCCN2CCN(c3ccccc3)CC2)CC2CCCCC2)cc1 | 45.7 | 4.2 | 87 | – | – |
| O=S(=O)(c1cccc2cccnc12)N(CCCN1CCN(c2ccc(Cl)c(Cl)c2)CC1)CC1CCCCC1 | 66.5 | 7.7 | 2300 | – | – |
| CC(CCN1CCN(c2ccccc2)CC1)NS(=O)(=O)c1ccc2ccccc2c1 (centres undefined) | 200 | 12.7 | 657 | 16 | 50 |
| COc1ccccc1N1CCN(CCCN(CC2CC2)S(=O)(=O)c2ccc3ccccc3c2)CC1 | 549 | 85.8 | 188 | – | – |
| O=S(=O)(c1ccc2ccccc2c1)N(CCCN1CCN(c2ccc(F)cc2)CC1)CC1CC1 | 343 | 51 | 49.6 | – | – |
| COc1ccc(S(=O)(=O)N(CCCN2CCN(c3ccc(F)cc3)CC2)CC2CC2)cc1 | 723 | 72.5 | 93 | – | – |
| COc1ccc(S(=O)(=O)N(CCCN2CCN(c3ccccc3)CC2)CC2CCCCC2)cc1 | 79 | 9.4 | 567 | – | – |
| O=S(=O)(c1cccc2cccnc12)N(CCCN1CCN(c2ccccc2)CC1)CC1CCCCC1 | 843 | 34.6 | 419 | – | – |
